Published values gathered from unrelated publications.
rep main protease: Replicase polyprotein 1ab, main protease (rep, Porcine epidemic diarrhea virus, UniProt P0C6Y4)
SLC6A4: Sodium-dependent serotonin transporter (SLC6A4, Homo sapiens, UniProt P31645)

SMILES	target	read-out	mode	technique	concentration	measurement	value
COc1cc(CNC(=O)c2ccccc2C)cc(Br)c1OC	rep main protease	enzyme activity	inhibitor	FRET	10 µM	inhibition	92.8%
CCCCC(=O)Nc1ccc(-c2ccc3ncn(CCC)c(=O)c3c2)cn1	Mitogen-activated protein kinase kinase kinase 20 (MAP3K20, Homo sapiens, UniProt Q9NYL2)	binding		competition with immobilised ligand	0.5 µM	remaining binding	54%
Cc1cc(O)c(-c2ccc([C@@H](C)CN(C)C)cc2)c2c1[nH]c(=O)c1sccc12	SRSF protein kinase 2 (SRPK2, Homo sapiens, UniProt P78362)	enzyme activity	inhibitor		0.1 µM	inhibition	-3.6%
CNC(=O)[C@@]12C[C@@H]1[C@@H](n1cnc3c(NCc4cccc(Cl)c4)nc(C#Cc4ccc(Cl)s4)nc31)[C@H](O)[C@@H]2O	SLC6A4	ligand displacement		radioligand	10 µM	inhibition	10%
C1=C/COCc2cc(ccc2OCCN2CCCC2)Nc2nccc(n2)-c2cccc(c2)COC/1	Calcium/calmodulin-dependent protein kinase type 1D (CAMK1D, Homo sapiens, UniProt Q8IU85)	binding			0.1 µM	remaining binding	63%
CCOC(=O)[C@@]12C[C@@H]1[C@@H](n1ccc3c(NCCCCCc4ccccc4)nc(C#Cc4ccccc4)nc31)[C@H](O)[C@@H]2O	SLC6A4	ligand displacement		radioligand	10 µM	inhibition	29%
COc1cc(CNC(=O)c2nccs2)cc(Br)c1OC	Replicase polyprotein 1ab, papain-like protease (rep, Porcine epidemic diarrhea virus, UniProt P0C6Y4)	enzyme activity	inhibitor	FRET	10 µM	inhibition	10.3%
OC[C@@]12C[C@@H]1[C@@H](n1cnc3c(Nc4ccccc4)nc(I)nc31)[C@H](O)[C@@H]2O	SLC6A4	ligand displacement		radioligand	10 µM	inhibition	-22%
COc1cc(CNC(=O)c2ccco2)cc(Br)c1OC	rep main protease	enzyme activity	inhibitor	FRET	10 µM	inhibition	64.9%
